Source: ChEMBL document CHEMBL5325511, “Discovery of N-(4-(Aminomethyl)phenyl)-5-methylpyrimidin-2-amine Derivatives as Potent and Selective JAK2 Inhibitors” (ACS Med Chem Lett, 2023)

How the values were obtained:
[1] = molecular target: Tyrosine-protein kinase JAK2 (Mus musculus, UniProt Q62120, V617F); assay: Inhibition of JAK2 V617F mutant in mouse BaF3 cells; format: cell-based
How it was run: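 Cell proliferation assay. IC50 is the concentration that inhibits proliferation by 50%, taken from dose–response curves. Mean ± SEM of at least three independent experiments.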

[2] = molecular target: T1, Receptor-type tyrosine-protein kinase FLT3 (Homo sapiens, UniProt P36888); assay: Inhibition of FLT3 (unknown origin) in presence of Mg/ATP mixture by [gamma p33]-ATP based radiometric assay
T1 sequence (P36888 whole entry): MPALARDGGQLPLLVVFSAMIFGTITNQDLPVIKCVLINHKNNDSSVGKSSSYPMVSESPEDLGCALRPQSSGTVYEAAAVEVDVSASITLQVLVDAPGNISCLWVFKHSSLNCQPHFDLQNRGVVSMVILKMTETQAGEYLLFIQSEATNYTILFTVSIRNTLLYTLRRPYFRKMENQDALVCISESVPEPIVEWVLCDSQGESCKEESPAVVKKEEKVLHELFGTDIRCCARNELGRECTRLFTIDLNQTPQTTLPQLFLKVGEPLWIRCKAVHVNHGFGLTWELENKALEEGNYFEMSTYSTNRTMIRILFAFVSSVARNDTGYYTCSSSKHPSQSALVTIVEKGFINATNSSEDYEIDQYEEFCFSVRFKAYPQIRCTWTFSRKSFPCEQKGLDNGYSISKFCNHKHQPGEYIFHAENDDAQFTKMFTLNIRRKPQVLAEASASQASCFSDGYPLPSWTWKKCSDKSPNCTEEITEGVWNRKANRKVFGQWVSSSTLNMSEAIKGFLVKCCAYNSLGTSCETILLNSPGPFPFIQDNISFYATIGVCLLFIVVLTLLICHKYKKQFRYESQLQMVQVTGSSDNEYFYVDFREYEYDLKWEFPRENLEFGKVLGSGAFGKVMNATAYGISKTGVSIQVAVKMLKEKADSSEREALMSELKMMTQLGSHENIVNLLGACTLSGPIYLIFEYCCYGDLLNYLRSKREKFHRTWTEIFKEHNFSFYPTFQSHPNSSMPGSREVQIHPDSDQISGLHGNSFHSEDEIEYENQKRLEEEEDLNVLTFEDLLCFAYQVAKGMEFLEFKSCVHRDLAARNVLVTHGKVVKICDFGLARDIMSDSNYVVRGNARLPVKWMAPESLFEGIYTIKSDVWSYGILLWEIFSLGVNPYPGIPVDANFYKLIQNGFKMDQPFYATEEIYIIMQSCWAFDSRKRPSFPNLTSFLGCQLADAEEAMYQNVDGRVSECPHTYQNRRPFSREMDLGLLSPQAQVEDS
How it was run: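 IC50 values determined by Eurofins Discovery.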

BaF3 [3] = assay: Induction of cell cycle arrest in mouse BaF3 cells harbouring JAK2 […] mutant assessed as accumulation of cells at S phase at 0.5 nM incubated for 24 hrs by propidium iodide staining based flow cytometry analysis (reference value: 33.80 %); format: functional
BaF3 [4] = assay: Induction of cell cycle arrest in mouse BaF3 cells harbouring JAK2 […] mutant assessed as accumulation of cells at G0/G1 phase at 2 nM incubated for 24 hrs by propidium iodide staining based flow cytometry analysis (reference value: 56.85 %); format: functional
BaF3 [5] = assay: Induction of cell cycle arrest in mouse BaF3 cells harbouring JAK2 […] mutant assessed as accumulation of cells at S phase at 2 nM incubated for 24 hrs by propidium iodide staining based flow cytometry analysis (reference value: 33.80 %); format: functional
BaF3 [6] = assay: Induction of cell cycle arrest in mouse BaF3 cells harbouring JAK2 […] mutant assessed as accumulation of cells at G0/G1 phase at 4 nM incubated for 24 hrs by propidium iodide staining based flow cytometry analysis (reference value: 56.85 %); format: functional
BaF3 [7] = assay: Induction of cell cycle arrest in mouse BaF3 cells harbouring JAK2 […] mutant assessed as accumulation of cells at S phase at 4 nM incubated for 24 hrs by propidium iodide staining based flow cytometry analysis (reference value: 33.80 %); format: functional
BaF3 [8] = assay: Induction of cell cycle arrest in mouse BaF3 cells harbouring JAK2 […] mutant assessed as accumulation of cells at S phase at 8 nM incubated for 24 hrs by propidium iodide staining based flow cytometry analysis (reference value: 33.80 %); format: functional
BaF3 [9] = assay: Induction of cell cycle arrest in mouse BaF3 cells harbouring JAK2 […] mutant assessed as accumulation of cells at S phase at 16 nM incubated for 24 hrs by propidium iodide staining based flow cytometry analysis (reference value: 33.80 %); format: functional
BaF3 [10] = assay: Induction of apoptosis in mouse BaF3 cells harbouring JAK2 V617F mutant assessed as viable cells at 20 nM incubated for 24 hrs by Annexin V / propidium iodide staining based flow cytometry analysis (reference value: 72.8 %); format: functional; conditions: read-out: Activity
How it was run: (§1)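 Ba/F3 JAK2V617F cells exposed to compound at 20, 40, 80, 160 and 320 nM, then analysed for apoptosis by flow cytometry. Significance vs control by Dunnett's t test.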

BaF3 [11] = assay: Induction of apoptosis in mouse BaF3 cells harbouring JAK2 V617F mutant assessed as early apoptotic cells at 40 nM incubated for 24 hrs by Annexin V / propidium iodide staining based flow cytometry analysis (reference value: 14.4 %); format: functional; how it was run: as §1
BaF3 [12] = assay: Induction of apoptosis in mouse BaF3 cells harbouring JAK2 V617F mutant assessed as late apoptotic cells at 40 nM incubated for 24 hrs by Annexin V / propidium iodide staining based flow cytometry analysis (reference value: 12.2 %); format: functional; how it was run: as §1
BaF3 [13] = assay: Induction of apoptosis in mouse BaF3 cells harbouring JAK2 V617F mutant assessed as viable cells at 80 nM incubated for 24 hrs by Annexin V / propidium iodide staining based flow cytometry analysis (reference value: 72.8 %); format: functional; conditions: read-out: Activity; how it was run: as §1
BaF3 [14] = assay: Induction of apoptosis in mouse BaF3 cells harbouring JAK2 V617F mutant assessed as early apoptotic cells at 160 nM incubated for 24 hrs by Annexin V / propidium iodide staining based flow cytometry analysis (reference value: 14.4 %); format: functional; how it was run: as §1
BaF3 [15] = assay: Induction of apoptosis in mouse BaF3 cells harbouring JAK2 V617F mutant assessed as viable cells at 320 nM incubated for 24 hrs by Annexin V / propidium iodide staining based flow cytometry analysis (reference value: 72.8 %); format: functional; conditions: read-out: Activity; how it was run: as §1
BaF3 [16] = assay: Induction of apoptosis in mouse BaF3 cells harbouring JAK2 V617F mutant assessed as late apoptotic cells at 320 nM incubated for 24 hrs by Annexin V / propidium iodide staining based flow cytometry analysis (reference value: 12.2 %); format: functional; how it was run: as §1
[17] = Selectivity ratio of IC50 for JAK3 (unknown origin) to IC50 for JAK2 (unknown origin)
[18] = Selectivity ratio of IC50 for TYK2 (unknown origin) to IC50 for JAK2 (unknown origin)
[19] = Selectivity ratio of IC50 for FLT3 (unknown origin) to IC50 for JAK2 (unknown origin)

Chain of Tyrosine-protein kinase JAK2 (Q62120 as listed by the source V617F): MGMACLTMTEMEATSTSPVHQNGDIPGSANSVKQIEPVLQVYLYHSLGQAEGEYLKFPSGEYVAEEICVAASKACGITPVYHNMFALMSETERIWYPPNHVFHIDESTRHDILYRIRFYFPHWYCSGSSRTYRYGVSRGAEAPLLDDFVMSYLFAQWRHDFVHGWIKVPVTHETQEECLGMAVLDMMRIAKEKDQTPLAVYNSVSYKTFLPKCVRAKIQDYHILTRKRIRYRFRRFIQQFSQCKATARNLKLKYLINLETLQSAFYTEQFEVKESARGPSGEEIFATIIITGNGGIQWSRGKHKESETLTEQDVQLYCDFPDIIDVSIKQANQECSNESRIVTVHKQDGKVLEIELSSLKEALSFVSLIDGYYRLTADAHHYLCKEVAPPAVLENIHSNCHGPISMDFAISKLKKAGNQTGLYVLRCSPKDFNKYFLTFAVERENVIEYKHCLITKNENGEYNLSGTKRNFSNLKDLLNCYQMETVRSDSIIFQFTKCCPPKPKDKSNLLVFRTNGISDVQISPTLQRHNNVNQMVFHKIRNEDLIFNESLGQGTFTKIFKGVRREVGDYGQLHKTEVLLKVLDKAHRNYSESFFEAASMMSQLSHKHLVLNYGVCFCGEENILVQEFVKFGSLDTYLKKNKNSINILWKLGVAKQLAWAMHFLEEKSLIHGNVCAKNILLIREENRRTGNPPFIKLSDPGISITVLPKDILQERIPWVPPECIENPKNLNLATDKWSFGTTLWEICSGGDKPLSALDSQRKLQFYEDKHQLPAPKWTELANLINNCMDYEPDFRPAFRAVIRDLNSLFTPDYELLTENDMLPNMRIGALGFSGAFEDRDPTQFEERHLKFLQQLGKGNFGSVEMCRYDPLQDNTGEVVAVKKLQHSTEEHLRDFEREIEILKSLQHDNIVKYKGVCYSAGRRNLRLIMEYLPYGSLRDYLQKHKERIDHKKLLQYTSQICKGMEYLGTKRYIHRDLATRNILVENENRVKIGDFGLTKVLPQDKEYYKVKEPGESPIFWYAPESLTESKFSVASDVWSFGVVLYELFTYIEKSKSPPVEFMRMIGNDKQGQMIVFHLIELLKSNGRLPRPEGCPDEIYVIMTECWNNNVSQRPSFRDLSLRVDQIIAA

Row | Structure (SMILES) | IC50 ([1]; baf3) | IC50 [2] | Activity (BaF3 [3]) | Activity (BaF3 [4]) | Activity (BaF3 [5]) | Activity (BaF3 [6]) | Activity (BaF3 [7]) | Activity (BaF3 [8]) | Activity (BaF3 [9]) | viability at 0.02 µM (BaF3 [10]) | Activity (BaF3 [11]) | Activity (BaF3 [12]) | viability at 0.08 µM (BaF3 [13]) | Activity (BaF3 [14]) | viability at 0.32 µM (BaF3 [15]) | Activity (BaF3 [16]) | Ratio IC50 [17] | Ratio IC50 [18] | Ratio IC50 [19] | IC50 [1]
1 | Cc1cnc(Nc2ccc3c(c2)CCN(C(=O)/C=C/CN(C)C)C3)nc1-c1cnn(C(C)C)c1 | 41 nM | 62 nM | 34.4% | 56.54% | 27.94% | 57.34% | 33.33% | 32.2% | 31.63% | 68.6% | 22.4% | 15.6% | 38.8% | 48.1% | 14.3% | 35.2% | 31 | 25 | 20.7 | 
2 | C=CS(=O)(=O)NCc1ccc(Nc2ncc(C)c(-c3cnn(C(C)C)c3)n2)cc1 |  | 467 nM | 31.74% | 61.14% | 30.58% | 62.95% | 29.44% | 27.77% | 20.76% | 53.7% | 26.4% | 26.2% | 22.3% | 37.5% | 24.5% | 40.1% | 54.6 | 41.2 | 93.4 | 25.3 nM
